STAT3 activator: activators of IL-6 induced STAT3 signaling; U3A cells, IL-6 STAT3-luciferase reporter, luminescence; 100% = signal with IL-6 EC80 alone; activation (% of control), % at 5.6 µM; 190,000 tested, 0.91% active; AID 871;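 active = activation above the screen-wide mean of compound activation plus 3 SD, cut at about 130% in these data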
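Test system: human U3A cells carrying STAT3-luciferase construct; control set: IL-6-only wells as 100% reference; timing: compound pre-incubation 1 h before IL-6, then 6 h stimulation at 37 °C; also added: IL-6 stimulus at 33 ng/mL final; evaluation: % activation versus median of IL-6-stimulated wells; detection: reporter luminescence signal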
STAT1 activator: activators of IFN-gamma induced STAT1 signaling. 200,000 tested, 2.6% active. NIH 3T3 STAT1-luciferase reporter, luminescence; 100% = IFN-gamma alone, no compound. AID 932. activation (% of control), % at 5.5 µM;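 active = activation above the screen-wide mean activation plus 3 SD, cut at about 130% in these data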
Pf gamet viab: inhibitors of late stage P. falciparum gametocyte viability | AID 743093 | P. falciparum stage V gametocytes, ATP luminescence, 24 h | inhibition, % at 10.9 µM | 150,000 tested, 0.065% active;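 active = inhibition above the mean plus 3 SD of compounds within the control limits, set per campaign, cut at about 38% in these data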
STAT1 inh: inhibitors of IFN-gamma induced STAT1 signaling | NIH 3T3 STAT1-luciferase reporter, luminescence | inhibition, % at 5.5 µM | 200,000 tested, 0.35% active;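 active = inhibition above a set limit, the mean inhibition across all tested compounds plus 3 SD, cut at about 34% in these data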
NF-kB neuron act: NF-kB expression increase, human neuronal cells. AID 1239. NF-kB reporter expression; hits give high values. fold change at 12.5 µM. 190,000 tested, 1.6% active; in the data active = fold change above about 3.3
APP 5'UTR act: APP 5'UTR luciferase reporter activation; 190,000 tested, 1% active; activation, % at 2 µM; SH-SY5Y APP 5'UTR luciferase reporter, luminescence; zero percent = DMSO vehicle wells;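 active = activation above a set limit, based on mean plus 3 SD of controls, cut at about 140% in these data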
A number is an active result; 0 = inactive; - = not tested or not shown. Sampled rows, rich in hits. Any-hit rate of the full collection: about 3.9%.

SMILES | STAT3 activator | STAT1 activator | Pf gamet viab | STAT1 inh | NF-kB neuron act | APP 5'UTR act
CC1=C(C(=O)OCc2ccccc2)C(c2ccccc2OS(=O)(=O)c2ccc([N+](=O)[O-])cc2)NC(=O)N1CCCC(=O)O (stereo not given) | - | - | 0 | - | - | -
Cc1cccc(OCc2nnc(SC(C)C(=O)O)n2-c2ccccc2)c1 (stereo not given) | - | - | 0 | - | - | -
CC1CCC/C(=N\Nc2ccc(Cl)c(C(=O)O)c2)C1 (stereo not given) | 0 | 0 | 0 | 0 | 0 | 216.8
CN(C(=O)COc1ccc(Cl)cc1)c1nnc(C23CC4CC(CC(C4)C2)C3)s1 | - | 0 | - | 0 | 0 | 0
CC[C@H](C)[C@H](NC(N)=O)C(=O)NCCc1ccc(OC)c(OC)c1 | 0 | 0 | 0 | 0 | 0 | 0
NC(=O)c1cc2ccccc2o/c1=N/NC(=O)c1cccs1 | 0 | 134 | 0 | 0 | 0 | 0
COc1ccc(C(Sc2ccccc2)c2ccccc2)cc1OC (stereo not given) | - | - | 0 | - | - | -
Cc1ccc(C(=O)c2cc3ccccc3o2)cc1C | 0 | 136 | 0 | 0 | 3.7 | 0
O=C(Nc1cc2c(cc1Cl)OCCCO2)c1ccccc1 | 0 | 132.8 | - | 0 | 0 | 0
O=c1ccn(-c2cccc(C(F)(F)F)c2)nc1-c1ccn(-c2cccc(Cl)c2)n1 | 0 | 0 | - | 0 | 0 | 0
CC(C(=O)NCc1cccnc1)c1ccc([N+](=O)[O-])cc1 (stereo not given) | - | - | 0 | - | - | -
CCCCCc1ccc(-c2ccc(OC)cc2)nc1 | 0 | 140 | 0 | 0 | 3.4 | 0
S=C(Nc1ccc2[nH]ccc2c1)NC1CCCCC1 | - | - | 0 | - | - | -
COC(=O)CS(=O)(=O)c1cccc2cccnc12 | 0 | 0 | - | 0 | 0 | 0
CCS(=O)(=O)N1Cc2ccccc2CC1C(=O)Nc1nc2ccccc2[nH]1 (stereo not given) | 0 | 0 | - | 0 | 0 | 181.9
Cn1c(SCc2ccccc2F)nc2cccnc21 | 0 | 137.3 | 0 | 0 | 3.36 | 141.1
O=c1[nH]c(=O)n([C@H]2C[C@H](O)[C@@H](CO)O2)cc1C(F)(F)F | 0 | 0 | - | 0 | 5.4 | 0
O=C(COc1ccc(Br)cc1Cl)NC1CCCCC1 | 0 | 138 | 0 | 0 | 3.5 | 0
COc1ccc(N2CCN(C(=O)CCc3ccc(S(=O)(=O)NC(C)(C)C)cc3)CC2)cc1 | - | - | 0 | - | - | -
O=C(O)c1ccc(NC(=O)c2ccccc2NC(=O)c2ccccc2Br)cc1 | - | - | 0 | - | - | -
COc1cc(OC)cc(C(=O)N=c2sc3ccccc3n2C)c1 | 0 | 139 | 0 | 0 | 0 | 146
CCOC(=O)C(=CNc1cc(OC)ccc1-n1cccc1)C(=O)OCC | - | - | 0 | - | - | -
Cc1nn(Cc2c(F)c(F)c(F)c(F)c2F)c(C)c1NC(=O)c1cccc(COc2ccccc2Cl)c1 | 0 | 0 | 0 | 0 | 0 | 151
O=C(O)c1cnc(-c2ccccc2)nc1Sc1ccccc1Cl | 134.6 | 0 | 0 | 0 | 0 | 0
Cc1cc(C)n2nc(-c3ccccc3)cc2n1 | 0 | 141.7 | - | 0 | 3.67 | 0
SMILES | STAT3 activator | STAT1 activator | Pf gamet viab | STAT1 inh | NF-kB neuron act | APP 5'UTR act
Cc1ccccc1/C=C1\OC(=O)c2ccccc21 | 0 | 0 | 0 | 0 | 0 | 0
COc1cccc(C(=O)Cn2c(=N)n(C)c3ccccc32)c1 | 0 | 0 | - | 0 | 4.39 | 228.7
O=C(/C=C/c1ccccc1Cl)Nc1cccc(O)c1 | 0 | 0 | - | 0 | 12 | 191
Cc1ccc(-n2c(-c3ccc(Br)cc3)c[n+]3c2CCc2ccc4cccnc4c2-3)cc1 | 0 | 0 | - | 39.0 | 0 | 0
CC(C)Oc1ccccc1C1CC(=O)Nc2cc3c(cc21)OCO3 (stereo not given) | 0 | 0 | 0 | 0 | 0 | 0
Cc1ccc(OCC(=O)NC2CCCC2)c(C)c1 | 0 | 0 | 0 | 0 | 0 | 0
Cc1nnc(SCc2nc3ccccc3s2)n1N | 141.3 | 134.2 | - | 0 | 0 | 0
CCOC(=O)c1c(-c2ccc(C)cc2)csc1NC(=O)CCSc1nnc2ccccn12 | 0 | 0 | 0 | 0 | 0 | 0
Cn1cccc1-c1nc2ccc(NC(=O)c3ccco3)cc2[nH]1 | 0 | 0 | - | 0 | 0 | 0
CCCOc1ccc(C(=O)Nc2ccc(Cl)cn2)cc1 | 0 | 0 | 0 | 0 | 8.55 | 136.9
O=[N+]([O-])c1ccccc1/C=N\Nc1nccs1 | - | - | 0 | - | - | -
NC(=O)NC(=O)COC(=O)CC12CC3CC(CC(C3)C1)C2 | 0 | 0 | 0 | 0 | 0 | 0
O=C(COc1ccc(Cl)cc1Cl)OCn1nnc2ccccc2c1=O | 0 | 0 | - | 0 | 0 | 0
CC(C)(C)NC(=O)NC(=O)COC(=O)CNC(=O)c1cc(Cl)cc([N+](=O)[O-])c1 | 0 | 0 | 42 | 0 | 0 | 0
O=[N+]([O-])c1ccc(Nc2ccc3ccccc3c2)nc1 | 0 | 132.8 | - | 0 | 0 | 0
CCN(CC)C(=O)c1[nH]cnc1C(=O)Nc1ccc(C)cc1 | - | - | 0 | - | - | -
CCNc1nc(-c2ccc(Cl)cc2)cs1 | 0 | 148.9 | - | 0 | 3.82 | 148.4
O=C(Oc1ccc(/C=N/O)cc1)c1ccccc1Cl | 0 | 142.1 | 0 | 0 | 0 | 0
Cc1nn(-c2ccccc2)c(N2CCCC2)c1/C=N/NC(=S)Nc1ccc(F)cc1 | - | - | 0 | - | - | -
CN(C)c1ccc(/C=N\NC(=O)c2cccc3cc[nH]c23)cc1 | - | - | 0 | - | - | -
Cc1c(N2C(=O)CSC2c2ccc(F)cc2)c(=O)n(-c2ccccc2)n1C (stereo not given) | - | - | 0 | - | - | -
Cc1nonc1C(=O)N/N=C/c1ccncc1 | 0 | 140 | 0 | 0 | 0 | 0
CC1CN=C(N(C(=O)Nc2ccccc2)C(C)c2ccccc2)S1 (stereo not given) | - | - | 0 | - | - | -
CC(C)(C)NC(=O)COC(=O)/C=C/c1ccccc1[N+](=O)[O-] | 0 | 0 | - | 0 | 0 | 0
O=c1[nH]c(/C=C2\C=Nc3ccccc32)c(O)n1Cc1ccccc1F | 0 | 0 | 0 | 0 | 6.9 | 0
SMILES | STAT3 activator | STAT1 activator | Pf gamet viab | STAT1 inh | NF-kB neuron act | APP 5'UTR act
CCCCc1c(O)nc(SCC(=O)c2ccccc2)n(-c2ccccc2)c1=O | - | - | 0 | - | - | -
Cc1nn(CCCC(=O)N2CCN(c3ccc(F)cc3)CC2)c(C)c1[N+](=O)[O-] | 0 | 0 | 0 | 0 | 0 | 0
COc1cccc(C2=NOC(C(=O)N3CCOCC3)C2)c1 (stereo not given) | 0 | 133 | 0 | 0 | 0 | 0
O=C(Nc1nc2ccccc2[nH]1)C1CCCC1 | 0 | 136.3 | 0 | 0 | 0 | 0
O=C(O)CC(NC(=O)C12CC3CC(CC(C3)C1)C2)c1ccc(OC2CCCC2)cc1 (stereo not given) | 0 | 0 | - | 0 | 0 | 0
Cc1nnc(NC(=O)c2sc3ccccc3c2Cl)s1 | 0 | 0 | - | 0 | 3.3 | 0
CN1C(=O)/C(=C/c2ccc(OCc3ccc(C(=O)O)cc3)c(Cl)c2)NC1=S | - | - | 0 | - | - | -
COC(=O)c1cc(-c2cccs2)[nH]n1 | 0 | 0 | 0 | 0 | 0 | 0
Cc1cc(C(=O)Nc2sc3c(c2C#N)CCC(C)C3)no1 (stereo not given) | 0 | 139 | - | 0 | 0 | 0
CN1CCN(Cc2cc(Cl)c3cccnc3c2OC(=O)c2cccs2)CC1 | 0 | 0 | 0 | 0 | 13.1 | 0
CSc1nc2ccc(NC(=O)c3ccc(=O)n(C)n3)cc2s1 | 0 | 0 | 0 | 0 | 0 | 0
CCOC(=O)C1CCN(C(=O)c2cc3c(=O)n4ccccc4nc3n2C)CC1 | 0 | 0 | 0 | 0 | 0 | 0
C=CCNC(=O)c1onc(CSc2ccc(F)cc2)c1C(=O)NCCOC | 0 | 0 | 0 | 0 | 0 | 0
